Test results from ChEMBL document CHEMBL2010794, “Discovery of nor-seco himbacine analogs as thrombin receptor antagonists” (Bioorg Med Chem Lett, 2012).
The source made the active and inactive calls. No cut-off for these calls is given here.

How the values were obtained:
[1] = Cmax in cynomolgus monkey plasma at 3 mg/kg, po; type: ADME, organism-based, Macaca fascicularis; set-up: dose 3 mg/kg, route oral
Cynomolgus monkey [2] = experiment: Cmax in cynomolgus monkey plasma assessed as M+16 hydroxy metabolite at 3 mg/kg, po; type: ADME, organism-based, Macaca fascicularis; set-up: dose 3 mg/kg, route oral; conditions: in vivo
[3] = AUC (0 to 24 hrs) in cynomolgus monkey plasma at 3 mg/kg, po; type: ADME, organism-based, Macaca fascicularis; set-up: time < 24 hr, dose 3 mg/kg, route oral
Cynomolgus monkey [4] = experiment: Ex-vivo inhibition of PAR1 in cynomolgus monkey assessed as inhibition of haTRAP-induced platelet aggregation at 3 mg/kg, po at 24 hrs by aggregometry; type: functional; conditions: Macaca fascicularis
How it was run: (§1)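 Cynomolgus monkeys dosed orally in 20% PEG-HPBCD (hydrochloride salt for the 7a-hydroxy series); blood sampled at various times up to 24 h; haTRAP added to whole blood at 1 µM to trigger aggregation, measured by aggregometer; result given as % reduction in haTRAP-induced aggregation at the stated dose and time.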

Cynomolgus monkey [5] = experiment: AUC (0 to 24 hrs) in cynomolgus monkey plasma assessed as M+16 hydroxy metabolite at 3 mg/kg, po; type: ADME, organism-based, Macaca fascicularis; set-up: time < 24 hr, dose 3 mg/kg, route oral; conditions: in vivo
Cynomolgus monkey [6] = experiment: Ex-vivo inhibition of PAR1 in cynomolgus monkey assessed as inhibition of haTRAP-induced platelet aggregation at 1 mg/kg, po at 24 hrs by aggregometry; type: functional; conditions: Macaca fascicularis; how it was run: as §1
[7] = biological target: T1, Proteinase-activated receptor 1 (Homo sapiens, UniProt P25116); experiment: Displacement of [3H]haTRAP from human PAR1 after 1 hr by TopCount scintillation counting
T1 sequence (P25116 whole entry): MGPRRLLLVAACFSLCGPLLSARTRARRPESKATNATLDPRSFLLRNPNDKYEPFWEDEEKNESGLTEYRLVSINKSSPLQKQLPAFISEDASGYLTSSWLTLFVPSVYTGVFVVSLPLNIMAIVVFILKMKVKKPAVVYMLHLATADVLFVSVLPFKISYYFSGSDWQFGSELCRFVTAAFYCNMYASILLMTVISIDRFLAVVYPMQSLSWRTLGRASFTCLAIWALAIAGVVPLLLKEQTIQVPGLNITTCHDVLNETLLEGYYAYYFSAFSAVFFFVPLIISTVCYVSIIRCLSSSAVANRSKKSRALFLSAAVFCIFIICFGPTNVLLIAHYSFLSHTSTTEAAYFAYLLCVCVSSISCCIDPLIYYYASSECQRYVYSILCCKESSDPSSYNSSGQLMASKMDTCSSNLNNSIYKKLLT
How it was run: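 PAR-1 receptors isolated from human platelets; competition binding against [³H]haTRAP radioligand; values expressed as IC₅₀ (nM).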

[8] = AUC (0 to 6 hrs) in rat at 10 mg/kg, po; type: ADME, organism-based; set-up: time < 6 hr, dose 10 mg/kg, route oral; conditions: plasma
How it was run: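 Rats given a single 10 mg/kg oral dose in 0.4% methylcellulose; plasma levels followed up to 6 h; AUC from 0 to 6 h reported in ng h/mL.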

Liver microsomes = experiment: Prodrug activation in rat liver microsomes assessed as (3R,3aR,4S,5R,6S,7aS)-5-ethyl-4-((E)-2-(5-(3-fluorophenyl)pyridin-2-yl)vinyl)-7a-hydroxy-3,6-dimethylhexahydroisobenzofuran-1(3H)-one formation; set-up: species or system Microsome
Cynomolgus monkey [9] = experiment: Ex-vivo inhibition of PAR1 in cynomolgus monkey assessed as inhibition of haTRAP-induced platelet aggregation at 1 mg/kg, po by aggregometry; type: functional, organism-based; set-up: dose 1 mg/kg; conditions: Macaca fascicularis; how it was run: as §1
Cynomolgus monkey [10] = experiment: Ex-vivo inhibition of PAR1 in cynomolgus monkey assessed as inhibition of haTRAP-induced platelet aggregation at 3 mg/kg, po at 6 hrs by aggregometry; type: functional; conditions: Macaca fascicularis; how it was run: as §1
[11] = AUC (0 to 24 hrs) in cynomolgus monkey at 1 mg/kg, po; type: ADME, organism-based, Macaca fascicularis; set-up: time < 24 hr, dose 1 mg/kg, route oral; conditions: plasma
Cynomolgus monkey [12] = experiment: Ex-vivo inhibition of PAR1 in cynomolgus monkey assessed as inhibition of haTRAP-induced platelet aggregation at 1 mg/kg, po up to 6 hrs by aggregometry; type: functional, organism-based; set-up: dose 1 mg/kg; conditions: Macaca fascicularis; how it was run: as §1
[13] = AUC (0 to 24 hrs) in cynomolgus monkey plasma at 1 mg/kg, po; type: ADME, organism-based, Macaca fascicularis; set-up: time < 24 hr, dose 1 mg/kg, route oral
Cynomolgus monkey [14] = experiment: Ex-vivo inhibition of PAR1 in cynomolgus monkey assessed as inhibition of haTRAP-induced platelet aggregation at 0.3 mg/kg, po by aggregometry; type: functional, organism-based; set-up: dose 0.3 mg/kg; conditions: Macaca fascicularis; how it was run: as §1

SMILES | IC50 ([7]; read-out: IC50) | AUC(0-t) at 6 h [8] | also measured
CC[C@H]1[C@H](/C=C/c2ccc(-c3cccc(F)c3)cn2)[C@@H]2[C@@H](C)OC(=O)[C@@H]2C[C@@H]1C | 0.015 µM | 0.23 µg·h/mL | Cmax [1]: 0.062 µg/mL; Cmax (Cynomolgus monkey [2]): 0.098 µg/mL; AUC(0-t) at 24 h [3]: 0.451 µg·h/mL; inhibition in vivo at 3 mg/kg (Cynomolgus monkey [4]): 100%; AUC (Cynomolgus monkey [5]): 1.4 µg·h/mL; inhibition in vivo at 1 mg/kg (Cynomolgus monkey [6]): 69%; Drug metabolism (Liver microsomes): Active
CC[C@H]1[C@H](/C=C/c2ccc(-c3cccc(Cl)c3)cn2)[C@@H]2[C@@H](C)OC(=O)[C@@H]2C[C@@H]1C | 0.028 µM |  | 
CC[C@H]1[C@H](/C=C/c2ccc(-c3cccc(OC)c3)cn2)[C@@H]2[C@@H](C)OC(=O)[C@]2(O)C[C@@H]1C [listing 1 of 2 here] | 0.018 µM | 2.44 µg·h/mL | 
CC[C@H]1[C@H](/C=C/c2ccc(-c3cccnc3)cn2)[C@@H]2[C@@H](C)OC(=O)[C@]2(O)C[C@@H]1C [listing 1 of 2 here] |  |  | inhibition in vivo at 3 mg/kg (Cynomolgus monkey [4]): 45%
CC[C@H]1[C@H](/C=C/c2ccc(-c3cccc(OC)c3)cn2)[C@@H]2[C@@H](C)OC(=O)[C@]2(O)C[C@@H]1C [listing 2 of 2 here] |  |  | inhibition (Cynomolgus monkey [9]): inactive
CC[C@H]1[C@H](/C=C/c2ccc(N3CCCC3)cn2)[C@@H]2[C@@H](C)OC(=O)[C@]2(O)C[C@@H]1C [listing 1 of 2 here] |  |  | inhibition in vivo at 3 mg/kg (Cynomolgus monkey [10]): 100%
CC[C@H]1[C@H](/C=C/c2ccc(-c3ccccc3OC)cn2)[C@@H]2[C@@H](C)OC(=O)[C@]2(O)C[C@@H]1C | 0.0081 µM | 0.168 µg·h/mL | 
CC[C@H]1[C@H](/C=C/c2ccc(-c3ccccc3C)cn2)[C@@H]2[C@@H](C)OC(=O)[C@]2(O)C[C@@H]1C.Cl |  |  | inhibition in vivo at 3 mg/kg (Cynomolgus monkey [10]): 55%; AUC(0-t) at 24 h [3]: 2.72 µg·h/mL
CC[C@H]1[C@H](/C=C/c2ccc(-c3cccc(Cl)c3Cl)cn2)[C@@H]2[C@@H](C)OC(=O)[C@@H]2C[C@@H]1C | 0.013 µM | 1.15 µg·h/mL | AUC(0-t) at 24 h [3]: 0.573 µg·h/mL; inhibition in vivo at 3 mg/kg (Cynomolgus monkey [4]): 95%; AUC (Cynomolgus monkey [5]): 0.813 µg·h/mL
CC[C@H]1[C@H](/C=C/c2ccc(-c3cccc(F)c3)cn2)[C@@H]2[C@@H](C)OC(=O)[C@]2(O)C[C@@H]1C | 0.027 µM | 1.14 µg·h/mL | AUC(0-t) at 24 h [11]: 4.28 µg·h/mL; inhibition (Cynomolgus monkey [12]): Active; inhibition in vivo at 3 mg/kg (Cynomolgus monkey [4]): 100%
CC[C@H]1[C@H](/C=C/c2ccc(-c3cccc(OC)c3)cn2)[C@@H]2[C@@H](C)OC(=O)[C@]2(O)C[C@@H]1C.Cl |  |  | AUC(0-t) at 24 h [13]: 1.21 µg·h/mL
CC[C@H]1[C@H](/C=C/c2ccc(-c3cccc(C)c3)cn2)[C@@H]2[C@@H](C)OC(=O)[C@]2(O)C[C@@H]1C | 0.035 µM | 0.203 µg·h/mL | 
CC[C@H]1[C@H](/C=C/c2ccc(-c3cccc(C(F)(F)F)c3)cn2)[C@@H]2[C@@H](C)OC(=O)[C@@H]2C[C@@H]1C | 0.024 µM |  | 
CC[C@H]1[C@H](/C=C/c2ccc(-c3ccccc3F)cn2)[C@@H]2[C@@H](C)OC(=O)[C@@H]2C[C@@H]1C | 0.022 µM | 0.852 µg·h/mL | inhibition in vivo at 3 mg/kg (Cynomolgus monkey [4]): 45%
CC[C@H]1[C@H](/C=C/c2ccc(-c3ccccc3C)cn2)[C@@H]2[C@@H](C)OC(=O)[C@@H]2C[C@@H]1C | 0.02 µM |  | 
CC[C@H]1[C@H](/C=C/c2ccc(-c3ccc(OC)cc3)cn2)[C@@H]2[C@@H](C)OC(=O)[C@]2(O)C[C@@H]1C | 0.451 µM |  | 
CC[C@H]1[C@H](/C=C/c2ccc(-c3ccccc3C)cn2)[C@@H]2[C@@H](C)OC(=O)[C@]2(O)C[C@@H]1C | 0.033 µM | 3.16 µg·h/mL | 
CC[C@H]1[C@H](/C=C/c2ccc(-c3ccc(C#N)cc3)cn2)[C@@H]2[C@@H](C)OC(=O)[C@]2(O)C[C@@H]1C |  |  | IC50 [7]: Not Active

SMILES | IC50 ([7]; read-out: IC50) | AUC(0-t) at 6 h [8] | also measured
CC[C@H]1[C@H](/C=C/c2ccc(-c3ccsc3)cn2)[C@@H]2[C@@H](C)OC(=O)[C@]2(O)C[C@@H]1C | 0.0046 µM | 0.397 µg·h/mL | 
CC[C@H]1[C@H](/C=C/c2ccc(-c3ccccc3)cn2)[C@@H]2[C@@H](C)OC(=O)[C@@H]2C[C@@H]1C | 0.0088 µM | 0.672 µg·h/mL | 
CC[C@H]1[C@H](/C=C/c2ccc(-c3ccccc3Cl)cn2)[C@@H]2[C@@H](C)OC(=O)[C@@H]2C[C@@H]1C | 0.025 µM |  | 
CC[C@H]1[C@H](/C=C/c2ccc(-c3ccccc3)cn2)[C@@H]2[C@@H](C)OC(=O)[C@]2(O)C[C@@H]1C [listing 1 of 2 here] |  |  | inhibition (Cynomolgus monkey [14]): Active; inhibition (Cynomolgus monkey [4]): Active
CC[C@H]1[C@H](/C=C/c2ccc(-c3cc(Cl)ccc3Cl)cn2)[C@@H]2[C@@H](C)OC(=O)[C@@H]2C[C@@H]1C | 0.513 µM |  | 
CC[C@H]1[C@H](/C=C/c2ccc(-c3cccc(C)c3)cn2)[C@@H]2[C@@H](C)OC(=O)[C@@H]2C[C@@H]1C | 0.045 µM |  | 
CC[C@H]1[C@H](/C=C/c2ccc(-c3cccnc3)cn2)[C@@H]2[C@@H](C)OC(=O)[C@]2(O)C[C@@H]1C [listing 2 of 2 here] | 0.049 µM | 1.9 µg·h/mL | 
CC[C@H]1[C@H](CCc2ccc(-c3cccc(C(F)(F)F)c3)cn2)[C@@H]2[C@@H](C)OC(=O)[C@@H]2C[C@@H]1C | 0.225 µM |  | 
CC[C@H]1[C@H](/C=C/c2ccc(-c3ccoc3)cn2)[C@@H]2[C@@H](C)OC(=O)[C@]2(O)C[C@@H]1C.Cl |  |  | AUC(0-t) at 24 h [3]: 4.11 µg·h/mL; inhibition in vivo at 3 mg/kg (Cynomolgus monkey [4]): 35%
CC[C@H]1[C@H](/C=C/c2ccc(-c3cccc(C)c3)cn2)[C@@H]2[C@@H](C)OC(=O)[C@]2(O)C[C@@H]1C.Cl |  |  | inhibition in vivo at 3 mg/kg (Cynomolgus monkey [10]): 100%; AUC(0-t) at 24 h [3]: 2.77 µg·h/mL
CC[C@H]1[C@H](/C=C/c2ccc(-c3cccc(C#N)c3)cn2)[C@@H]2[C@@H](C)OC(=O)[C@]2(O)C[C@@H]1C.Cl |  |  | inhibition in vivo at 1 mg/kg (Cynomolgus monkey [6]): 60%; AUC(0-t) at 24 h [13]: 6.28 µg·h/mL
CC[C@H]1[C@H](/C=C/c2ccc(-c3ccsc3)cn2)[C@@H]2[C@@H](C)OC(=O)[C@]2(O)C[C@@H]1C.Cl |  |  | AUC(0-t) at 24 h [3]: 4.74 µg·h/mL; inhibition in vivo at 3 mg/kg (Cynomolgus monkey [4]): 90%
CC[C@H]1[C@H](/C=C/c2ccc(-c3ccccc3)cn2)[C@@H]2[C@@H](C)OC(=O)[C@]2(O)C[C@@H]1C [listing 2 of 2 here] | 0.0064 µM | 3.3 µg·h/mL | 
CC[C@H]1[C@H](/C=C/c2ccc(-c3cccc(C#N)c3)cn2)[C@@H]2[C@@H](C)OC(=O)[C@]2(O)C[C@@H]1C | 0.02 µM | 1.08 µg·h/mL | 
CC[C@H]1[C@H](/C=C/c2ccc(N3CCCC3)cn2)[C@@H]2[C@@H](C)OC(=O)[C@]2(O)C[C@@H]1C [listing 2 of 2 here] | 0.064 µM | 0.486 µg·h/mL | 
CC[C@H]1[C@H](/C=C/c2ccc(-c3ccoc3)cn2)[C@@H]2[C@@H](C)OC(=O)[C@]2(O)C[C@@H]1C | 0.0086 µM | 0.148 µg·h/mL | 
CC[C@H]1[C@H](/C=C/c2ccc(-c3cccc(C#N)c3)cn2)[C@@H]2[C@@H](C)OC(=O)[C@@H]2C[C@@H]1C | 0.021 µM |  | 
